Activity calls are given as the source filed them. The calls are words filed in the database; no cut-off is given here.
What was measured:
[1] = target: T1, Histone deacetylase (Homo sapiens) (UniProt Q13547+O15379+Q9UBN7+Q92769+Q9UQL6+Q8WUI4+Q9BY41+Q96DB2+P56524+Q9UKV0+Q969S8); assay: Inhibition of human HDAC in human HCT116 cells assessed as global histone H3 lysine-9 acetylation levels at 0.01 to 1 uM after 24 hrs by Western blotting method; assay type: cell-based; conditions: HCT-116
Method in brief: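 HCT116 cells treated 24 h with 10 nM, 100 nM or 1 μM compound, or DMSO. Western blot probed with anti-acetyl-H3 primary antibody and β-actin as loading control. Detection by dye-conjugated secondary antibodies on an infrared scanner.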

[2] = target: T2, Protein deacetylase HDAC6 (Homo sapiens) (UniProt Q9UBN7); assay: Inhibition of human HDAC6 (unknown origin) at 0.01 to 5 uM using Fluor de Lys substrate fluorimetric assay
T2 sequence (whole entry): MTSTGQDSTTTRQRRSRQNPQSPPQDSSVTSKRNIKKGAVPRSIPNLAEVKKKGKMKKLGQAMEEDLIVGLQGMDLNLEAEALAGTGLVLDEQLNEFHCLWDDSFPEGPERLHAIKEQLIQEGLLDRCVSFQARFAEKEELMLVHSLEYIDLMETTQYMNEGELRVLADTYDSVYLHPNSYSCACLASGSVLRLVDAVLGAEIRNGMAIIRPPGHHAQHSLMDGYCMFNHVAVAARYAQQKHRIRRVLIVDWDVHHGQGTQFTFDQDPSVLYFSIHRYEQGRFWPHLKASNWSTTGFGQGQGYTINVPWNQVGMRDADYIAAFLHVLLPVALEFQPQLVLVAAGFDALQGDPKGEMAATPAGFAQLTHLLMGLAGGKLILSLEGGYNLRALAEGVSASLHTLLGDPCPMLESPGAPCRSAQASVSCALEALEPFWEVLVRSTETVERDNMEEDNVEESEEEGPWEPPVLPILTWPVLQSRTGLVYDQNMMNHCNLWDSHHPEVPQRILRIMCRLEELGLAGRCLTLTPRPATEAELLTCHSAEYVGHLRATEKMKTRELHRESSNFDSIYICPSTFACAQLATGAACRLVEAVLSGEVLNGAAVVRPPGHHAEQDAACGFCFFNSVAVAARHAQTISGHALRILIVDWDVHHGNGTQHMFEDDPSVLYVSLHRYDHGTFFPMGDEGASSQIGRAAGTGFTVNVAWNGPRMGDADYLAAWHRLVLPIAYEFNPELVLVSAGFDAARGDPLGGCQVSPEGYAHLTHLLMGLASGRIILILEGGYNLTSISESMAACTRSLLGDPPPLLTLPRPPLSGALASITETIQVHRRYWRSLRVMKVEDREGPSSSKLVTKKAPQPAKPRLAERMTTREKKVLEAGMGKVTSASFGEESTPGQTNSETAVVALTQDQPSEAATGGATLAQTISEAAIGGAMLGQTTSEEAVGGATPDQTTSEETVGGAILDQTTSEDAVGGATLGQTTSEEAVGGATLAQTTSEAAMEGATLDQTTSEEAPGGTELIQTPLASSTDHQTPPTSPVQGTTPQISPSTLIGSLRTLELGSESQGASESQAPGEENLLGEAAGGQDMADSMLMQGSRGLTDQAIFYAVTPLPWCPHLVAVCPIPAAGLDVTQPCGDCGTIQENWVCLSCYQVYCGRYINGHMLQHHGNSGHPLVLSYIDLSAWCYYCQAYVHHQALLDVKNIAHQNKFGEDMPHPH
Method in brief: (§1)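 Recombinant HDAC6 incubated 1 h with inhibitor (0–5 μM) and class II-specific Fluor de Lys substrate, then developer added and fluorescence read. Compound with substrate and developer but no enzyme served as interference control. Three experiments, each in triplicate.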

[3] = target: Histone deacetylase 1 (Homo sapiens) (UniProt Q13547); assay: Inhibition of human HDAC1 (unknown origin) at 0.1 uM using Fluor de Lys substrate fluorimetric assay
Method in brief: (§2)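 Recombinant HDAC1 incubated 1 h with inhibitor (0–1 μM) and class I-specific Fluor de Lys substrate, then developer added and fluorescence read. Compound with substrate and developer but no enzyme served as interference control. Three experiments, each in triplicate.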

[4] = target: T2, Protein deacetylase HDAC6 (Homo sapiens); assay: Inhibition of human HDAC6 (unknown origin) at 5 uM using Fluor de Lys substrate fluorimetric assay
Method in brief: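 Recombinant HDAC6 from a fluorimetric kit, with a substrate specific for class II activity. Enzyme, inhibitor (0–5 μM) and Fluor de Lys substrate incubated 1 h, then developer added before the fluorescence read. Compound-only controls without enzyme, with substrate and developer, checked for signal interference. Three independent experiments, each in triplicate.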

[5] = target: Histone deacetylase 1 (Homo sapiens) (UniProt Q13547); assay: Inhibition of human HDAC1 (unknown origin) at 0.01 to 1 uM using Fluor de Lys substrate fluorimetric assay
[6] = target: Histone deacetylase 1 (Homo sapiens) (UniProt Q13547); assay: Inhibition of human HDAC1 (unknown origin) at 1 uM using Fluor de Lys substrate fluorimetric assay; method in brief: as §2
HCT-116 [7] = assay: Growth inhibition of human HCT116 cells at 5 uM after 96 hrs by MTS assay; assay type: functional, cell-based
Method in brief: (§3)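 HCT116 colorectal cells seeded at 3×10⁴ cells/well in quadruplicate, attached overnight, then medium replaced with compound-containing medium; 96 h at 37 °C, 5% CO₂. CellTiter 96 One Solution MTS added, 1.5 h at 37 °C, absorbance at 490 nm. Two experiments, each with 4 replicates, mean with SEM; GI50 taken from growth curves.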

[8] = target: T1, Histone deacetylase (Homo sapiens); conditions: HCT-116, 1 uM
HCT-116 [9] = assay: Inhibition of cell proliferation of human HCT116 cells at […] after 96 hrs by MTS assay; assay type: functional, cell-based
Method in brief: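 HCT116 colorectal cells seeded at 3×10⁴ cells/well in quadruplicate, left to attach overnight, then given fresh medium with compound for 96 h at 37 °C, 5% CO₂. MTS reagent added for 1.5 h, absorbance read at 490 nm. Mean of two experiments, each with 4 replicates.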

[10] = Growth inhibition of human HCT116 cells after 96 hrs by MTS assay; assay type: functional; conditions: HCT-116, 96 h; method in brief: as §3
[11] = target: T2, Protein deacetylase HDAC6 (Homo sapiens); assay: Inhibition of human HDAC6 (unknown origin) at 1 uM using Fluor de Lys substrate fluorimetric assay; method in brief: as §1

Histone deacetylase 1 (Homo sapiens), sequence (Q13547 whole entry): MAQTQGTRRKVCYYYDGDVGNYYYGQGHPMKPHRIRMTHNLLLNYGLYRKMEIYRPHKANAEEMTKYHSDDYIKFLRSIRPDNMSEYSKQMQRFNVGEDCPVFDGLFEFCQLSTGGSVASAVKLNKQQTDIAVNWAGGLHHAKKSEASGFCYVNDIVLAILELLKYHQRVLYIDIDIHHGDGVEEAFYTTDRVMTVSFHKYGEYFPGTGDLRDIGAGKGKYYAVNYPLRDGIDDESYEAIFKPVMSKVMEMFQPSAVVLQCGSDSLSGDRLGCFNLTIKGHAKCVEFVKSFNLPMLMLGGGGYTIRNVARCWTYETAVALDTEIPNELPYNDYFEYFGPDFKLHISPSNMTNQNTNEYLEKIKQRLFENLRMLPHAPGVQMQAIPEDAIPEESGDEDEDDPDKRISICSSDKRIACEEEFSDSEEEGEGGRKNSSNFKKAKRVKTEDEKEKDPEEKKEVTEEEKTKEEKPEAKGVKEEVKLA

| SMILES | inhibition [1] | inhibition [2] | inhibition [3] | inhibition [4] [%] | inhibition [5] | inhibition [6] [%] | growth inhibition (GI) (HCT-116 [7]) | inhibition [8] | inhibition (HCT-116 [9]) | GI50 [10] [µM] | inhibition [11] [%] |
| --- | --- | --- | --- | --- | --- | --- | --- | --- | --- | --- | --- |
| CCCCCCCC(=O)SCC/C=C/[C@@H]1CC(=O)NCc2nc(cs2)C2=N[C@@](C)(CS2)C(=O)N[C@@H](C(C)C)C(=O)O1 | Active | Active | 15% | 75 | Active | > 90 |  |  |  |  |  |
| CCCCCCCC(=O)SCC/C=C/[C@@H]1CC(=O)NCc2nc(cs2)C2=N[C@](C)(CS2)C(=O)N[C@@H](C(C)C)C(=O)O1 | inactive |  |  |  |  | < 15 | inactive | Active |  |  |  |
| CCCCCCCC(=O)SCC/C=C/[C@@H]1CC(=O)NCc2nc(cs2)C2=N[C@@](C)(CS2)C(=O)N[C@H](Cc2cccc3ccccc23)C(=O)O1 | inactive | inactive |  |  |  | < 15 | inactive |  |  |  |  |
| C=CC[C@@H]1NC(=O)[C@]2(C)CSC(=N2)c2csc(n2)CNC(=O)C[C@@H](/C=C/CCSC(=O)CCCCCCC)OC1=O | Active |  | inactive | 55 | Active | > 90 |  |  | inactive | 0.01 | 50 |
| CCCCCCCC(=O)SCC/C=C/[C@@H]1CC(=O)NCc2nc(cs2)C2=N[C@@](C)(CS2)C(=O)N[C@@H](Cc2cccc3ccccc23)C(=O)O1 | Active |  | 15% | 50 | Active | > 90 |  |  | inactive | 0.056 | 50 |

Source: ChEMBL document CHEMBL3352516, “Synthesis and biological evaluation of largazole analogues with modified surface recognition cap groups” (2014)
